Assay results reported in ChEMBL document CHEMBL1142436, “Design and synthesis of 4-substituted indolo[3,2-e][1,2,3]triazolo[1,5-a]pyrimidine derivatives with antitumor activity” (2008).

Legend:
Format in all cases: functional
[1] = system: NCI-H460; assay: Growth inhibition of human NCI-H460 cells after 48 hrs; conditions: NCI-H460, 48 h
Summary of the method: (§1)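 NCI ~60-line screen. Cells were grown in RPMI 1640 with 5% FBS and 2 mM L-glutamine and plated at 5000–40000 cells/well. After a 24 h preincubation, five drug concentrations from DMSO stocks were added for 48 h at 37 °C. Cells were TCA-fixed, stained with SRB and read at 515 nm. GI50 was taken from time-zero and control absorbances and reported as pGI50.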

[2] = system: HCT-116; assay: Growth inhibition of human HCT116 cells after 48 hrs; conditions: HCT-116, 48 h; summary of the method: as §1
[3] = system: KM12; assay: Growth inhibition of human KM12 cells after 48 hrs; conditions: KM12, 48 h; summary of the method: as §1
[4] = system: NCI-H322M; assay: Growth inhibition of human NCI-H322M cells after 48 hrs; summary of the method: as §1
[5] = system: SF-268; assay: Growth inhibition of human SF268 cells after 48 hrs; conditions: SF-268, 48 h; summary of the method: as §1
[6] = system: NCI/ADR-RES; assay: Growth inhibition of human NCI/ADR-RES cells after 48 hrs; summary of the method: as §1
[7] = system: COLO 205; assay: Growth inhibition of human COLO205 cells after 48 hrs; conditions: COLO 205, 48 h; summary of the method: as §1
[8] = system: MOLT-4; assay: Growth inhibition of human MOLT4 cells after 48 hrs; conditions: MOLT-4, 48 h; summary of the method: as §1
[9] = system: RXF 393; assay: Growth inhibition of human RXF393 cells after 48 hrs; conditions: RXF 393, 48 h; summary of the method: as §1
[10] = system: UACC-257; assay: Growth inhibition of human UACC257 cells after 48 hrs; conditions: UACC-257, 48 h
Summary of the method: (§2)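 NCI 60-line screen: cells in RPMI 1640 with 5% FBS and 2 mM L-glutamine, plated at 5000–40000 cells/well, grown 24 h (37 °C, 5% CO₂), then exposed to five 10-fold or ½-log dilutions (DMSO stock) for 48 h. Fixed with TCA (final 10% for adherent cells, 16% for suspension cells), then SRB stained with absorbance at 515 nm. GI50 from percentage growth relative to time-zero and control wells.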

[11] = system: SF-539; assay: Growth inhibition of human SF539 cells after 48 hrs; conditions: SF-539, 48 h; summary of the method: as §1
[12] = system: UO-31; assay: Growth inhibition of human UO31 cells after 48 hrs; conditions: UO-31, 48 h; summary of the method: as §2
[13] = system: PC-3; assay: Growth inhibition of human PC3 cells after 48 hrs; conditions: PC-3, 48 h; summary of the method: as §1
[14] = system: NCI-H226; assay: Growth inhibition of human NCI-H226 cells after 48 hrs; conditions: NCI-H226, 48 h; summary of the method: as §1
[15] = system: A549; assay: Growth inhibition of human A549 cells after 48 hrs; conditions: A549, 48 h; summary of the method: as §1
[16] = system: HOP-62; assay: Growth inhibition of human HOP62 cells after 48 hrs; conditions: HOP-62, 48 h; summary of the method: as §1
[17] = system: ACHN; assay: Growth inhibition of human ACHN cells after 48 hrs; summary of the method: as §1
[18] = system: UACC-62; assay: Growth inhibition of human UACC62 cells after 48 hrs; conditions: UACC-62, 48 h; summary of the method: as §2
[19] = system: SK-MEL-2; assay: Growth inhibition of human SK-MEL2 cells after 48 hrs; conditions: SK-MEL-2, 48 h; summary of the method: as §1
[20] = Growth inhibition of human HS578T cells after 48 hrs; conditions: Hs-578T; summary of the method: as §1
[21] = system: SK-MEL-5; assay: Growth inhibition of human SK-MEL5 cells after 48 hrs; conditions: SK-MEL-5, 48 h; summary of the method: as §1
[22] = system: SNB-19; assay: Growth inhibition of human SNB19 cells after 48 hrs; conditions: SNB-19, 48 h; summary of the method: as §2
[23] = system: CCRF-CEM; assay: Growth inhibition of human CCRF-CEM cells after 48 hrs; summary of the method: as §1
[24] = system: TK-10; assay: Growth inhibition of human TK10 cells after 48 hrs; conditions: TK-10, 48 h; summary of the method: as §2
[25] = system: MDA-MB-435; assay: Growth inhibition of human MDA-MB435 cells after 48 hrs; conditions: MDA-MB-435, 48 h; summary of the method: as §1
[26] = system: OVCAR-8; assay: Growth inhibition of human OVCAR8 cells after 48 hrs; conditions: OVCAR-8, 48 h; summary of the method: as §1
[27] = system: RPMI-8226; assay: Growth inhibition of human RPMI8226 cells after 48 hrs; conditions: RPMI-8226, 48 h; summary of the method: as §1
[28] = system: SF-295; assay: Growth inhibition of human SF295 cells after 48 hrs; conditions: SF-295, 48 h; summary of the method: as §1
[29] = system: 786-0; assay: Growth inhibition of human 786-0 cells after 48 hrs; conditions: 786-0, 48 h; summary of the method: as §1
[30] = system: SN12C; assay: Growth inhibition of human SN12C cells after 48 hrs; summary of the method: as §2
[31] = read-out: Log LC50 (the source's name) (converted)

## Cn1c2ccccc2c2c(=O)n(CCCC(=O)NCC(=O)N(C(=O)NC3CCCCC3)C3CCCCC3)c3c(-c4ccccc4)nnn3c21
[1]
  GI50: 32.4 µM
  LC50: > 100 µM
[1]; read-out: pTGI (converted)
  TGI: > 100 µM
[2]
  GI50: 14.1 µM
  LC50: > 100 µM
[2]; read-out: pTGI (converted)
  TGI: 42.7 µM
[3]
  GI50: 31.6 µM
  LC50: > 100 µM
[3]; read-out: pTGI (converted)
  TGI: > 100 µM
[4]
  GI50: > 100 µM
  LC50: > 100 µM
[4]; read-out: pTGI (converted)
  TGI: > 100 µM
[5]
  GI50: 15.1 µM
[5]; [31]
  CC50: > 100 µM
[5]; read-out: pTGI (converted)
  TGI: > 100 µM
[6]
  GI50: 15.5 µM
  LC50 (concentration killing 50% of cells): 72.4 µM
[6]; read-out: pTGI (converted)
  TGI: 33.9 µM
[7]
  GI50: 2.82 µM
  LC50: > 100 µM
[7]; read-out: pTGI (converted)
  TGI: > 100 µM
[8]
  GI50: 14.5 µM
  LC50: > 100 µM
[8]; read-out: pTGI (converted)
  TGI: > 100 µM
[9]
  GI50: 11 µM
  LC50: > 100 µM
[9]; read-out: pTGI (converted)
  TGI: 37.2 µM
[10]
  GI50: 66.1 µM
  LC50: > 100 µM
[10]; read-out: pTGI (converted)
  TGI: > 100 µM
[11]
  LC50 (concentration killing 50% of cells): > 100 µM
[11]; read-out: pTGI (converted)
  TGI: 57.5 µM
[12]
  GI50: 31.6 µM
  LC50: > 100 µM
[12]; read-out: pTGI (converted)
  TGI: > 100 µM
[13]
  GI50: 22.9 µM
  LC50: > 100 µM
[13]; read-out: pTGI (converted)
  TGI: > 100 µM
[14]
  GI50: 39.8 µM
[14]; [31]
  CC50: > 100 µM
[14]; read-out: pTGI
  TGI: > 100 µM
[15]
  GI50: 38 µM
[15]; [31]
  CC50: > 50.1 µM
[15]; read-out: pTGI (converted)
  TGI: > 50.1 µM
[16]
  GI50: 15.1 µM
  LC50: 87.1 µM
[16]; read-out: pTGI (converted)
  TGI: 36.3 µM
[17]
  GI50: 26.3 µM
  LC50: > 100 µM
[17]; read-out: pTGI (converted)
  TGI: > 100 µM
[18]
  GI50: 25.7 µM
  LC50: > 100 µM
[18]; read-out: pTGI (converted)
  TGI: > 100 µM
[19]
  GI50: 33.1 µM
  LC50: > 100 µM
[19]; read-out: pTGI (converted)
  TGI: > 100 µM
[20]
  GI50: 9.33 µM
  LC50 (50% lethal concentration): > 100 µM
[20]; read-out: pTGI (converted)
  TGI: > 100 µM
[21]
  GI50: 6.03 µM
  LC50: > 100 µM
[21]; read-out: pTGI (converted)
  TGI: 31.6 µM
[22]
  LC50: > 100 µM
[22]; read-out: pTGI (converted)
  TGI: > 100 µM
[23]
  GI50: 8.32 µM
  LC50: > 100 µM
[23]; read-out: pTGI (converted)
  TGI: 57.5 µM
[24]
  GI50: > 100 µM
  LC50: > 100 µM
[24]; read-out: pTGI (converted)
  TGI: > 100 µM
[25]
  GI50: 25.1 µM
  LC50: > 100 µM
[25]; read-out: pTGI (converted)
  TGI: > 100 µM
[26]
  LC50: > 100 µM
[27]
  GI50: 4.27 µM
  LC50: 97.7 µM
[27]; read-out: pTGI (converted)
  TGI: 21.4 µM
[28]
  GI50: > 100 µM
  LC50: > 100 µM
[28]; read-out: pTGI (converted)
  TGI: > 100 µM
[29]
  GI50: 18.6 µM
  LC50: > 100 µM
[29]; read-out: pTGI (converted)
  TGI: 44.7 µM
[30]
  GI50: 19.5 µM
  LC50: > 100 µM
[30]; read-out: pTGI (converted)
  TGI: 50.1 µM
